Active and inactive are the calls of the source. The calls are words filed in the database; no cut-off is given here.
Columns and labels:
Rattus norvegicus [1] = assay: Anticonvulsant activity in po dosed albino Sprague-Dawley rat seizure model assessed as protection against hind limb extension by MES test; format: functional; details: Hindlimb
Summary of the method: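 MES seizure protection was tested in Sprague Dawley rats dosed orally, through the NINDS ASP. The ED50 is expressed in mg/kg.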

Rattus norvegicus [2] = assay: Anticonvulsant activity against subcutaneous metrazole-induced seizures in albino Sprague-Dawley rat at 300 mg/kg, ip after 4 hrs; format: functional, organism-based; set-up: dose 300 mg/kg
Mus musculus [3] = assay: Anticonvulsant activity against subcutaneous metrazole-induced seizures in albino CF1 mouse at 300 mg/kg, ip after 0.5 hrs; format: functional, organism-based; set-up: dose 300 mg/kg
Summary of the method: (§1)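 Subcutaneous Metrazol seizure test under the NINDS ASP, using ip dosing to mice, typically at 300 mg/kg. Protection was assessed at 0.5 and 4 h.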

[4] = Behavioral toxicity in po dosed albino Sprague-Dawley rat; format: organism-based; details: in vivo
Summary of the method: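 Behavioral toxicity was recorded as observed effects in rats after oral administration, within the NINDS ASP screen.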

Mus musculus [5] = assay: Anticonvulsant activity against subcutaneous metrazole-induced seizures in albino CF1 mouse at 300 mg/kg, ip after 4 hrs; format: functional, organism-based; set-up: dose 300 mg/kg; summary of the method: as §1
Mus musculus [6] = assay: Anticonvulsant activity in ip dosed albino CF1 mouse seizure model assessed as protection against hind limb extension by MES test; format: functional; details: albino CF1, Hindlimb
Summary of the method: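 Maximal electroshock seizure test run by the NINDS ASP (Stables and Kupferberg procedures). Compounds were given intraperitoneally to mice, and the ED50 for seizure protection is reported in mg/kg.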

[7] = Neurological toxicity in ip dosed albino CF1 mouse assessed as neurological impairment by rotarod test; format: organism-based; details: in vivo
Summary of the method: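 Neurological impairment was measured with the rotorod test in mice dosed intraperitoneally. The median dose (TD50, mg/kg) was determined only for compounds with significant MES activity.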

Rattus norvegicus [8] = assay: Anticonvulsant activity against subcutaneous metrazole-induced seizures in albino Sprague-Dawley rat at 300 mg/kg, ip after 0.5 hrs; format: functional, organism-based; set-up: dose 300 mg/kg
Rattus norvegicus [9] = assay: Protective index, ratio of TD50 for po dosed albino Sprague-Dawley rat to ED50 for po dosed albino Sprague-Dawley rat; format: functional
Summary of the method: (§2)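 Protective index was calculated as TD50/ED50 for the same species and route: mouse ip (rotorod TD50, MES ED50) and rat po.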

Mus musculus [10] = assay: Protective index, ratio of TD50 for ip dosed albino CF1 mouse to ED50 for ip dosed albino CF1 mouse; format: functional; summary of the method: as §2
Rattus norvegicus [11] = assay: Anticonvulsant activity against in ip dosed albino Sprague-Dawley rat hippocampal kindled seizure model assessed as after-discharge duration after 0.5 hrs; format: functional, Hippocampus
Summary of the method: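 Rats were given compounds intraperitoneally in the rapid hippocampal kindling model under the NINDS ASP. Racine seizure score and after-discharge duration (sec) were recorded before and after dosing. Where determined, ED50 (mg/kg) is given with an interval.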

| Compound | ED50 (Rattus norvegicus [1]) [mg/kg] | Activity (Rattus norvegicus [2]) | Activity (Mus musculus [3]) | TD50 [4] [mg/kg] | Activity (Mus musculus [5]) | ED50 (Mus musculus [6]) [mg/kg] | TD50 [7] [mg/kg] | Activity (Rattus norvegicus [8]) | PI (Rattus norvegicus [9]) | PI (Mus musculus [10]) | Time (Rattus norvegicus [11]) [s] |
| --- | --- | --- | --- | --- | --- | --- | --- | --- | --- | --- | --- |
| CCc1ccc(CNC(=O)[C@@H](COC)NC(C)=O)cc1 | 18 | inactive | inactive | > 250 | inactive | 10 | 30 | inactive | >14 |  |  |
| COC[C@@H](NC(C)=O)C(=O)NCc1ccc(Br)cc1 | 4.9 | inactive | inactive | 300 | inactive | 8.7 | 30 | inactive | 61 | 3.5 |  |
| COC[C@@H](NC(C)=O)C(=O)NCc1ccc(-c2ccccc2)cc1 | 2 | inactive | inactive | 49 | inactive | 8 | 11 | inactive | >25 |  |  |
| COC[C@@H](NC(C)=O)C(=O)NCc1ccc(OC)cc1 | 28 | inactive | inactive | > 500 | inactive | 30 | 100 | inactive | >18 |  |  |
| COC[C@@H](NC(C)=O)C(=O)NCc1cccc(F)c1 |  | inactive | inactive | > 400 | inactive |  |  | inactive | >58 | 6.7 |  |
| O=C1NC(=O)C(c2ccccc2)(c2ccccc2)N1 [PHENYTOIN] |  | inactive | inactive |  | inactive |  |  | inactive |  |  | 51 |
| COC[C@@H](NC(C)=O)C(=O)NCc1ccccc1F | 11 | inactive | inactive | > 30 | inactive | 10 | 100 | inactive | >2.7 |  |  |
| C#Cc1ccc(CNC(=O)[C@@H](COC)NC(C)=O)cc1 | 3.4 | inactive | inactive | > 250 | inactive | 3 |  | inactive | >74 |  |  |
| COC[C@@H](NC(C)=O)C(=O)NCc1ccccc1OC(F)(F)F | 23 | inactive | inactive | > 500 | inactive | 30 | 100 | inactive | >22 |  |  |
| COC[C@@H](NC(C)=O)C(=O)NCc1ccc(C(C)C)cc1 | > 30 | inactive | inactive | > 30 | inactive | 10 | 100 | inactive |  |  |  |
| COC[C@@H](NC(C)=O)C(=O)NCc1ccc(C(F)(F)F)cc1 | 4.9 | inactive | inactive | > 280 | inactive | 10 | 100 | inactive | >57 |  |  |
| COCC#Cc1ccc(CNC(=O)[C@@H](COC)NC(C)=O)cc1 | 18 | inactive | inactive | 100 | inactive | 10 | 15 | inactive | 5.5 | 1.5 |  |
| COC[C@@H](NC(C)=O)C(=O)NCc1ccc(C)cc1 | 8.1 | inactive | inactive | > 500 | inactive | 11 | 31 | inactive | >62 | 3 |  |
| COC[C@@H](NC(C)=O)C(=O)NCc1ccc(NC(=O)C(F)(F)F)cc1 | > 30 | inactive | inactive | > 30 | inactive | > 300 | 100 | inactive |  |  |  |
| COC[C@@H](NC(C)=O)C(=O)NCc1ccc(OC(F)(F)F)cc1 | 1.7 | inactive | inactive | 63 | inactive | 3.6 | 13 | inactive | 37 | 3.6 |  |
| COC[C@@H](NC(C)=O)C(=O)NCc1ccccc1 [LACOSAMIDE] |  | inactive | inactive | > 500 | inactive |  |  | inactive | >130 | 6 | 0 |
| COC[C@@H](NC(C)=O)C(=O)NCc1ccc(C(C)(C)C)cc1 | > 30 | inactive | inactive | > 30 | inactive | 100 | 100 | inactive |  |  |  |
| CCCc1ccc(CNC(=O)[C@@H](COC)NC(C)=O)cc1 | < 30 | inactive | inactive | > 30 | inactive | 8.5 | 13 | inactive |  | 1.5 |  |
| COC[C@@H](NC(C)=O)C(=O)NCc1ccc(F)cc1 |  | inactive | inactive | 125 | inactive |  |  | inactive | >48 | 6.7 |  |
| COC[C@@H](NC(C)=O)C(=O)NCc1ccc(C#N)cc1 | > 30 | inactive | inactive | > 30 | inactive | 150 | > 500 | inactive |  | >3.3 |  |
| COC[C@H](NC(C)=O)C(=O)NCc1ccc(I)cc1 | > 30 | inactive | inactive | > 30 | inactive | 100 | > 300 | inactive |  |  |  |

From ChEMBL document CHEMBL1156809, “Synthesis and anticonvulsant activities of (R)-N-(4'-substituted)benzyl 2-acetamido-3-methoxypropionamides” (J Med Chem, 2010)
